Test results from PubChem BioAssay AID540295 (The Scripps Research Institute Molecular Screening Center, 2011).
Among all 360,000 compounds or so, about 1,700 (0.47%) were called active.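 The calls were made as follows: active = inhibition above its plate's cutoff, the mean of tested wells on that plate plus 3 SD (cut at about 29% in these data); inactive = the rest.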 What follows is part of a selection rich in actives, with near analogues and random picks from the rest.

biological target: Melanocortin receptor 4 (Homo sapiens) (UniProt P32245); assay: MC4R antagonists of cAMP signaling, primary screen, cell-based, TR-FRET, antagonist arm of biased-ligand search (AID 540295); details: MC4R-expressing cells, MTII-stimulated cAMP, LANCE TR-FRET; at 6.5 µM; hits give high values;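 also: 0% = Melanotan II alone and 100% = Melanotan II plus saturating MCL0020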
Sequence (P32245 whole entry, looked up): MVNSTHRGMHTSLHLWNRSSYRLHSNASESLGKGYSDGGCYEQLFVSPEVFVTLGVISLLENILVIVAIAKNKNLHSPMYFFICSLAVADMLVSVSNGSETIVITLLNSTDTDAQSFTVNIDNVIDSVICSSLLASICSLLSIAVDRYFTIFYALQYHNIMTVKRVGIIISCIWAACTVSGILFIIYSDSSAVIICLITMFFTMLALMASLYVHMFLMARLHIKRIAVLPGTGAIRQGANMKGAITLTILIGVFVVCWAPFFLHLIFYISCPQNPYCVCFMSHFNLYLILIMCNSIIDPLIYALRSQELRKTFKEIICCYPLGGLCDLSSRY
Method in brief: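 material = U2OS cells stably expressing human melanocortin 4 receptor (MC4R) | also added = Melanotan II challenge | dosing = single nominal compound dose of 6.5 µM | detection = TR-FRET with Eu-cAMP and labeled anti-cAMP, 671 nm | replication = singlicate | timing = compound 30 min, challenge 1 h, detection 1 h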

Row | SMILES | inhibition
1 | O=C1/C(=C\c2ccc([N+](=O)[O-])cc2)CS(=O)(=O)C/C1=C/c1ccc([N+](=O)[O-])cc1 | 34.6% (active)
2 | COc1ccc(N2C(=O)C3C(C2=O)C(C(=O)c2ccccc2)N2CCCC32)cc1 (stereo unspecified) | 30.8% (active)
3 | CCOC(=O)N1CCN(C(=O)c2ccccc2N(Cc2ccccc2)S(=O)(=O)c2ccc(OC)cc2)CC1 | -11% (inactive)
4 | Cn1ccs/c1=N\S(=O)(=O)c1ccc(C(C)(C)C)cc1 | 8.67% (inactive)
5 | Cc1ccc(C)c(OCCC(=O)OCC(=O)c2ccc3c(c2)NC(=O)CO3)c1 | 2.21% (inactive)
6 | O=C(c1ccc2c(c1)N(Cc1ccc(F)cc1)C(=O)c1ccccc1S2(=O)=O)N1CCN(c2ccccn2)CC1 | 30.5% (active)
7 | COc1ccc(/C=N/n2c(C)cc(C)cc2=O)cc1 | 5.08% (inactive)
8 | COc1ccccc1N(CC(=O)Nc1c(C)n(C)n(-c2ccccc2)c1=O)S(=O)(=O)c1ccccc1 | -1.81% (inactive)
9 | COc1ccc(OC)c(S(=O)(=O)Nc2c(C)nn(C)c2C)c1 | -0.88% (inactive)
10 | CCOC(=O)C1(Cc2ccccc2C(F)(F)F)CCN(C(=O)c2cc(C)n(C)n2)CC1 | 5.76% (inactive)
11 | COc1cccc(OC)c1C(=O)Nc1c(C(=O)N2CCN(c3ccccn3)CC2)oc2ccccc12 | 36.6% (active)
12 | O=C(CN1CCCC1)Nc1sc2c(c1C(=O)Nc1ccccc1)CCCC2 | -1.77% (inactive)
13 | CSc1nnc2c(n1)OC(c1ccsc1)N(C(C)=O)c1ccccc1-2 (stereo unspecified) | 3.07% (inactive)
14 | COC(=O)C1=C(C)N(C)C(=O)NC1c1ccc([N+](=O)[O-])o1 (stereo unspecified) | -8.39% (inactive)
15 | CCOC(=O)C(C)n1cnc2sc(C)c(C)c2c1=O (stereo unspecified) | 31.2% (active)
16 | CCOC(=O)COc1nc(C)cc(C(F)(F)F)c1C#N | -2.8% (inactive)
17 | O=c1c2cc(Br)ccc2nc(-c2cccc(Cl)c2)n1O | 2.37% (inactive)
18 | Cc1cccc(-n2ncc(Cl)c(Cl)c2=O)c1 | 27.8% (inactive)
19 | S=c1[nH]nc(-c2ccco2)n1/N=C/c1ccc(Br)s1 | -2.7% (inactive)
20 | CCOc1ncccc1C(=O)NCCc1ccc(OC)cc1 | -0.79% (inactive)
21 | COc1ccc(Cl)cc1NC(=O)NCC1CCN(Cc2ccccc2F)CC1 | 3.98% (inactive)
22 | CCc1nn(CCCC(=O)Nc2ccc(C)cc2C)c(=O)c2cc3occc3n12 | -1.71% (inactive)
23 | COC(=O)c1c(C)[nH]c(C)c1-c1ccc([N+](=O)[O-])cc1 | -0.44% (inactive)
24 | COc1ccc(-c2nc3n(c(=O)c2C#N)CCS3)c(OC)c1 | 30.9% (active)
25 | O=C(NNS(=O)(=O)c1c(F)cc(F)c(Cl)c1F)C12CC3CC(CC(C3)C1)C2 | -0.65% (inactive)
26 | CC1(C)Cc2ccccc2-c2[nH]c(=S)[nH]c(=O)c21 | 31.3% (active)

Row | SMILES | inhibition
27 | CN(CCC#N)c1ncnc2scc(-c3ccccc3)c12 | -6.59% (inactive)
28 | CC(=O)c1ccc(S(=O)(=O)Nc2ccc(-c3ccc4nncn4n3)cc2)cc1 | 4.19% (inactive)
29 | O=C(COC(=O)Cn1cnc2ccccc2c1=O)NCc1ccccc1Cl | 10.8% (inactive)
30 | CC(=O)Nc1ccc(C=Cc2ccc([N+](=O)[O-])cc2)cc1 | 1.16% (inactive)
31 | O=C(O)CN1C(=O)CC(Cc2ccccc2)C1=O (stereo unspecified) | -3.51% (inactive)
32 | COc1ccc(Nc2ncc(F)c(N3CCOCC3)n2)cc1 | -0.86% (inactive)
33 | O=C(Nc1nnc(Cc2ccc(Cl)cc2)s1)c1cccnc1 | 33.8% (active)
34 | Cc1ccc(NS(=O)(=O)c2ccc(C)c(NC(=O)COc3ccc4ccccc4c3)c2)c(C)c1 | 31.4% (active)
35 | O=C(c1ccc2c(c1)C(=O)N(c1ccc(Cl)cc1)C2=O)N1CCN(c2ccccn2)CC1 | 7.23% (inactive)
36 | Cc1ccc(C(C(=O)NCC2CCCO2)N(C(=O)c2snc(C(N)=O)c2N)c2ccc(C(C)C)cc2)o1 (stereo unspecified) | 29.1% (active)
37 | Cn1cccc1C(=O)OCC(=O)c1ccc(Br)s1 | 4.25% (inactive)
38 | COC(=O)[C@]1(CC(C)C)N[C@H](c2ccc(SC3CCCCC3)cc2)[C@@H]2C(=O)N(C)C(=O)[C@@H]21 | 4.32% (inactive)
39 | O=C(O)c1ccc2c(=O)n3c(nc2c1)/C(=C/c1ccc(Cl)c([N+](=O)[O-])c1)CC3 | 0.52% (inactive)
40 | CC(=O)Nc1ccc(S(=O)(=O)N2CCn3cccc3C2C)cc1 (stereo unspecified) | 1.62% (inactive)
41 | CCOC(=O)C1(C)CCCN(C(=O)c2ccc(F)c(Cl)c2)C1 (stereo unspecified) | -0.84% (inactive)
42 | Cc1ccc(C)c(NS(=O)(=O)c2ccc(OCC(=O)NCc3cccnc3)cc2)c1 | -2.79% (inactive)
43 | CC(=O)C1(C)N(O)C(C)(C)C(c2cccs2)=[N+]1[O-] (stereo unspecified) | -4.35% (inactive)
44 | COc1ccc(NC(=O)CN2C(=O)NC(C)(c3ccccc3)C2=O)cn1 (stereo unspecified) | -0.87% (inactive)
45 | COC(=O)c1sc(-c2ccc(C(C)(C)C)cc2)cc1NC(=O)/C=C/C(=O)O | 37.3% (active)
46 | Cc1ccc(NC(=O)C(C)OC(=O)C2CC3CCCC(C2)C3=O)cc1S(=O)(=O)N1CCOCC1 (stereo unspecified) | -1.35% (inactive)
47 | COC(=O)C[C@H]1C[C@@H]2c3cc(N(C)C)ccc3O[C@@H]2[C@H](CO)O1 | 13% (inactive)
48 | COc1ccccc1NC(=O)c1ccc2nc(N3C(=O)CCC3=O)sc2c1 | 35.1% (active)
49 | COc1ccc(CCN=C2SCC(=O)N2C)cc1OC | 10.4% (inactive)
50 | COC(=O)/C(=C1\Oc2ccc(C(C)(C)C)cc2S1)C(F)(F)F | 13.2% (inactive)
51 | O=C(c1cnc(Cl)c(Cl)c1)N1CCN(S(=O)(=O)c2ccc(F)cc2)CC1 | 19.3% (inactive)
52 | O=C(N/C(=C\c1ccc(O)cc1)C(=O)N1CCCCC1)c1ccccc1 | 2.84% (inactive)

Row | SMILES | inhibition
53 | COc1ccc(NS(=O)(=O)c2ccc(C)c(C(=O)NNC(=O)c3csc(N4CCOCC4)n3)c2)cc1 | -2.21% (inactive)
54 | Cc1ccc2c(c1)C1CN(C)CCC1N2S(=O)(=O)c1ccc(Oc2ccc([N+](=O)[O-])cc2)cc1 (stereo unspecified) | 2.73% (inactive)
55 | C=CCn1c(SCC(=O)c2c(N)n(C)c(=O)n(C)c2=O)nc2sc(CC)cc2c1=O | 8.69% (inactive)
56 | CCn1c2ccccc2c2cc(NC(=S)N3CCOCC3)ccc21 | -0.62% (inactive)
57 | O=C(Nc1nnc(Cc2ccccc2)s1)c1cnccn1 | 20.4% (inactive)
58 | O=C(c1ccccc1)N1CCN(c2cc(-c3ccccc3)nc3cc(-c4cccc(Cl)c4)nn23)CC1 | 1.52% (inactive)
59 | Cc1ccc2c(cnn2C(=O)CCC(=O)NC2CCCC2)c1 | -3.58% (inactive)
60 | CCC(=O)Nc1ccc(S(=O)(=O)NCC2CCCO2)cc1 (stereo unspecified) | 6.76% (inactive)
61 | COc1cccc(CSc2nc3nc(C)cc(C)n3n2)c1 | -3.34% (inactive)
62 | COC(=O)c1ccc(COC(=O)c2cnc(Cl)c(Cl)c2)cc1 | 21.5% (inactive)
63 | O=C(CCNC(=O)c1ccc([N+](=O)[O-])cc1)Nc1ccccc1N1CCOCC1 | 17.3% (inactive)
64 | O=C(Nc1ccccc1)c1nnsc1S(=O)(=O)c1ccc(Cl)cc1 | 22.3% (inactive)
65 | Cc1ccc(NC(=O)Cn2c(=O)n(CCC(=O)NC3CCN(Cc4ccccc4)CC3)c(=O)c3ccccc32)cc1 | 8.52% (inactive)
66 | Cc1ccc(NC(=O)C2CC2c2ccccc2)cc1 (stereo unspecified) | 0.14% (inactive)
67 | CC(=O)Nc1ccc(Sc2ccccc2C(=O)N2CCCC2)cn1 | 32% (active)
68 | Cc1ccc(NC(=O)COC(=O)CNC(=O)c2ccc(Cl)cc2Cl)cc1S(=O)(=O)N1CCOCC1 | 31.4% (active)
69 | COc1ccc(NC(=O)C2Cc3c(-c4ccc5c(c4)OCO5)ccnc3O2)cn1 (stereo unspecified) | -23.9% (inactive)
70 | CCC1CCCCN1CCCNC(=O)c1cc2c(Cl)nc3ccccc3c2s1 (stereo unspecified) | -9.04% (inactive)
71 | Cc1ccc(OCC(=O)Nc2cccc3c2CCCC3)cc1C | 5.28% (inactive)
72 | COC(=O)c1ccc(Sc2ccc(F)cc2)c(N)c1 | -11.2% (inactive)
73 | COc1ccc(Cl)cc1-c1cc(C(=O)Nc2cc(OC)c(OC)c(OC)c2)[nH]n1 | 29.8% (active)
74 | CC(C)Nc1nc(NCCOc2ccccc2Cl)c2sccc2n1 | -7.14% (inactive)
75 | O=C(CN1CCCSc2ccccc21)N1CCN(S(=O)(=O)c2ccccc2)CC1 | 5.29% (inactive)
76 | O=C(CSc1c2c(nc3ccc(Cl)cc13)CCCC2)NCc1ccco1 | 11.1% (inactive)
